Publication PMC12705676 (Scientific Reports, 2025)
Read-outs that look alike come from different tables or passages of the source.

Key:
[1] = ABTS radical scavenging assay; format: biochemical; conditions: concentration to scavenge 50% of radicals, mean ± SD; for IC50: read-out: ABTS IC50
Procedure, shortened: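 ABTS radical cation generated by reacting ABTS with potassium persulfate, then diluted to an absorbance of about 0.700 at 732 nm. Test compound at several concentrations was mixed with the ABTS⁺ solution and the fall in absorbance recorded. Percent scavenging was calculated against a solvent control, with ascorbic acid as reference antioxidant. Three independent experiments in triplicate, mean ± SD.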

[2] = system: AGS (human gastric adenocarcinoma); experiment: SRB cytotoxicity assay, AGS cells; format: cell-based; conditions: read-out: IC50 AGS
Procedure, shortened: (§1)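 Cells plated at 3 × 10³ per well and left 24 h to attach at 37 °C, 5% CO₂. Test compound at 0–100 µM from ethanol stocks (1% final ethanol) for 72 h. Fixation in TCA (10% final), staining with 0.1% SRB, dye solubilized in 10 mM Tris, A540. Viability relative to 1% ethanol vehicle. IC50 from a four-parameter logistic fit with 95% CI; triplicate, three independent runs, mean ± SD. SI = IC50 in GES-1 divided by IC50 in the cancer line.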

[3] = system: GES-1 (healthy gastric epithelial cells); experiment: SRB cytotoxicity assay, GES-1 non-tumor cells; format: cell-based, human; conditions: read-out: IC50 GES-1, 72 h treatment, mean ± SD
human erythrocytes = experiment: Hemolysis assay; format: cell-based; conditions: for Hemolysis (%): 30 min, 37 °C
Procedure, shortened: (§2)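 Donor blood was collected in EDTA. RBCs were pelleted at 500 × g for 10 min, washed three times in PBS and resuspended in PBS. Cells were exposed to test compound at 10–300 µg/mL for 30 min at 37 °C with gentle agitation, then spun at 1000 × g for 5 min; supernatant hemoglobin was read at 540 nm. Deionized water defined 100% and PBS 0% hemolysis. Triplicate, three independent repeats.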

[4] = system: HT-29 (human colorectal adenocarcinoma); experiment: SRB cytotoxicity assay, HT-29 cells; format: cell-based; conditions: read-out: IC50 HT-29
Procedure, shortened: as §1

[5] = system: PC-3 (human prostate cancer); experiment: SRB cytotoxicity assay, PC-3 cells; format: cell-based; conditions: read-out: IC50 PC-3
Procedure, shortened: as §1

[6] = DPPH radical scavenging assay; format: biochemical; conditions: concentration to scavenge 50% of radicals, 15 min, mean ± SD
Procedure, shortened: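 Test compound solutions (5–400 µg/mL, concentration before mixing) were added to 50 µM ethanolic DPPH and kept 15 min at room temperature in the dark, then read at 517 nm. A blank with solvent in place of compound served as control. IC50 came from linear regression of % scavenging against concentration. Three independent experiments in triplicate, mean ± SD.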

Hemolysis assay = format: cell-based, human; conditions: human, washed human red blood cells, Hemolysis (%), 30 min, 37 °C
Procedure, shortened: as §2

Compound | ABTS IC50 [1] | IC50 [1] [µM] | IC50 ([2]; SRB, 72 h treatment, mean ± SD) [µM] | IC50 [3] [µM] | Hemolysis (%) (human erythrocytes; 10 µg/mL) | Hemolysis (%) (human erythrocytes; 25 µg/mL) | Hemolysis (%) (human erythrocytes; 50 µg/mL) | Hemolysis (%) (human erythrocytes; 100 µg/mL) | Hemolysis (%) (human erythrocytes; 200 µg/mL) | Hemolysis (%) (human erythrocytes; 300 µg/mL) | Hemolysis, result in words (human erythrocytes; 10–300 µg/mL) | IC50 ([4]; SRB, 72 h treatment, mean ± SD) [µM] | IC50 ([5]; SRB, 72 h treatment, mean ± SD) [µM] | DPPH IC50 [6] | IC50 ([2]; Homo sapiens, AGS, 72 h) [µM] | hemolysis at 30 min, 200 µg/mL (Hemolysis assay; 200 µg/mL) [%] | hemolysis at 30 min, 300 µg/mL (Hemolysis assay; 300 µg/mL) [%] | IC50 ([4]; Homo sapiens, HT-29, 72 h) [µM] | IC50 ([5]; Homo sapiens, PC-3, 72 h) [µM]
CC12CCC(CC1=O)C2(C)C (centres unmarked) [Compound 2, camphor, reference compound] | inactive | > 2630 | > 100 | 322.7 ± 1.7 | 5.25 | 6.55 | 9.61 | 11.29 | 16.16 | 16.62 | concentration dependent increase in hemolysis | > 100 | > 100 | inactive | – | – | – | – | –
CC12CCC(CC1=O)C2(C)C (centres unmarked) [Compound 1, camphor, reference compound] | inactive | > 2630 | – | – | 0 | 0.06 | 3.11 | 4.80 | – | – | – | – | – | inactive | > 100 | 9.67 | 10.1 | > 100 | > 100
